Results reported in ChEMBL document CHEMBL4706579, “Novel quinazolinone inhibitors of the Pseudomonas aeruginosa quorum sensing transcriptional regulator PqsR” (Eur J Med Chem, 2020).
Activity calls are given as the source filed them. No cut-off for these calls is given here.

Legend:
[1] = target: T1, Transcriptional regulator MvfR (Pseudomonas aeruginosa PA14) (UniProt A0A072ZLE6); assay: Inhibition of PqsR in Pseudomonas aeruginosa PA14 harboring mCTX:PpqsA-lux fusion assessed as remaining activity at 10 uM incubated for 24 hrs by spot test relative to control
T1 sequence (whole entry): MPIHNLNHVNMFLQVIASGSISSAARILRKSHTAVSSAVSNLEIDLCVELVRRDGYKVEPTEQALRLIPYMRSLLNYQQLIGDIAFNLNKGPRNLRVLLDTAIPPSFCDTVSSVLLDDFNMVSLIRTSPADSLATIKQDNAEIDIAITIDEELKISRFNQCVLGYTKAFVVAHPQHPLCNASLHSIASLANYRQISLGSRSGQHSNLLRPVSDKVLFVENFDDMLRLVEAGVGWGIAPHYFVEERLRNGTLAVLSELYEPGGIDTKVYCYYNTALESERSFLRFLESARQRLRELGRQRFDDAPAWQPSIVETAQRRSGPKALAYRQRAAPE
Method in brief: (§1)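 Chromosomal mCTX:PpqsA-lux reporter strain in LB, overnight culture (OD600 2.0–3.0) diluted to OD600 0.02 and mixed 1:1 with compound, final 10 μM, at least triplicate wells. Run at 37 °C for 24 h, with OD600 and luminescence read every 30 min. Luminescence/OD600 taken at the luminescence peak (8–9 h) and normalised to the 0.1% DMSO control (100%).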

[2] = target: T1, Transcriptional regulator MvfR (Pseudomonas aeruginosa PA14); assay: Inhibition of PqsR in Pseudomonas aeruginosa PAO1 L harboring mCTX:PpqsA-lux fusion protein assessed as remaining enzyme activity at 10 uM and measured every 30 mins for 24 hrs by spot test relative to control; method in brief: as §1
[3] = target: T2, Transcriptional regulator MvfR (Pseudomonas aeruginosa PA14, UniProt A0A072ZLE6); assay: Inhibition of PqsR in Pseudomonas aeruginosa PA14 harboring mCTX:PpqsA-lux fusion protein measured every 30 mins for 24 hrs by luminescence reporter gene assay
T2 sequence (A0A072ZLE6 whole entry): T1 sequence (whole entry)
Method in brief: (§2)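 Chromosomal mCTX:PpqsA-lux reporter strain grown overnight to OD600 2.0–3.0, diluted in LB to OD600 0.02 and mixed 1:1 with compound in LB. Ten […] serial concentrations, final 31.6 μM to 1 nM, in triplicate. Run at 37 °C for 24 h with OD600 and luminescence read every 30 min. IC50 from log concentration vs RLU/OD600 at the luminescence peak (8–9 h).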

[4] = target: T2, Transcriptional regulator MvfR; assay: Inhibition of PqsR in Pseudomonas aeruginosa PAO1 L harboring mCTX:PpqsA-lux fusion protein measured every 30 mins for 24 hrs by luminescence reporter gene assay; method in brief: as §2
Pseudomonas aeruginosa = assay: Bactericidal activity against Pseudomonas aeruginosa PAO1 L assessed as inhibition of bacterial growth; format: functional, organism-based
A549 = assay: Cytotoxicity against human A549 cells assessed as reduction in cell viability at 0.1 to 100 uM after 16 hrs by Alamar blue assay; format: cell-based; conditions: a549, 16 h, dose 0.1-100 µM
Method in brief: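 A549 lung epithelial cells kept in DMEM with 10% FBS and 1% penicillin-streptomycin at 37 °C, 5% CO2. Trypsinised at 80% confluence, resuspended in DMEM-F12, seeded at 10,000 cells/well, left 16 h. Compound added (0.1–100 μM), 16 h further incubation. Alamar blue for 5 h, fluorescence ex 510/em 590 nm, normalised to untreated cells.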

[5] = Solubility of the compound in test buffer at >100 uM; format: physicochemical
[6] = target: T1, Transcriptional regulator MvfR (Pseudomonas aeruginosa PA14); assay: Inhibition of Pseudomonas aeruginosa PAO1-L PqsR assessed as reduction in pyocyanin production by measuring pyocyanin level at 3 times IC50 incubated for 16 hrs; set-up: scale not given: the % may be the effect or the level left
[7] = tested on: Pseudomonas aeruginosa PA14 PqsR; assay: Therapeutic index, ratio of cytotoxicity against human A549 cells to IC50 for inhibition of Pseudomonas aeruginosa PA14 PqsR; format: toxicity, cell-based; conditions: read-out: TI
[8] = target: T1, Transcriptional regulator MvfR (Pseudomonas aeruginosa PA14); assay: Inhibition of PqsR in Pseudomonas aeruginosa PAO1 L harboring mCTX:PpqsA-lux fusion at 10 uM and measured every 30 mins for 24 hrs by spot test; method in brief: as §1

## N#CCc1nc(Cn2cnc3ccc(Cl)cc3c2=O)cs1
[1]
  Activity: > 50%
[2]
  Activity: 104%

## CCCC(C)c1nc(Cn2cnc3ccc(Cl)cc3c2=O)cs1 (configuration not stated)
[3]
  IC50: 0.646 µM
[4]
  IC50: 1.11 µM
Pseudomonas aeruginosa
  Activity: inactive

## O=c1c2cc(Cl)ccc2ncn1Cc1cnc(NC2CCCCC2)s1
[1]
  Activity: > 50%
[2]
  Activity: 83%

## CC(C)c1nc(Cn2cnc3cc(F)ccc3c2=O)cs1
[4]
  IC50: 13.2 µM

## CC(C)(C)c1nc(Cn2cnc3cc(Cl)ccc3c2=O)cs1
[1]
  Activity: > 50%
[4]
  IC50: 2.94 µM
Pseudomonas aeruginosa
  Activity: inactive

## CC1CCN(c2ncc(Cn3cnc4ccc(Cl)cc4c3=O)s2)CC1
[1]
  Activity: > 50%
[2]
  Activity: 72%

## CC(C)(C)c1nc(Cn2cnc3ccc(Cl)cc3c2=O)cs1
[3]
  IC50: 0.65 µM
[4]
  IC50: 0.397 µM
Pseudomonas aeruginosa
  Activity: inactive

## COCCNc1ncc(Cn2cnc3ccc(Cl)cc3c2=O)s1
[1]
  Activity: > 50%
[2]
  Activity: 85%

## CCCCCCc1nc(Cn2cnc3ccc(Cl)cc3c2=O)cs1
A549
  Activity: Non-Toxic
[3]
  IC50: 0.265 µM
[4]
  IC50: 0.298 µM
[5]
  solubility: Insoluble
[6]
  Activity: 36%
[7]
  selectivity ratio: > 377
Pseudomonas aeruginosa
  Activity: inactive

## CC(C)c1noc(Cn2cnc3ccc(Cl)cc3c2=O)n1
[8]
  inhibition: inactive

## CCCCCc1nc(Cn2cnc3cc(Cl)ccc3c2=O)cs1
[1]
  Activity: > 50%
[2]
  Activity: 106%

## CCCCCc1nc(Cn2cnc3ccc(Cl)cc3c2=O)cs1
A549
  Activity: Non-Toxic
[3]
  IC50: 0.342 µM
[4]
  IC50: 0.313 µM
[5]
  solubility: Insoluble
[6]
  Activity: 23%
[7]
  selectivity ratio: > 292
Pseudomonas aeruginosa
  Activity: inactive

## CC(C)Cc1nc(Cn2cnc3ccc(Cl)cc3c2=O)cs1
[3]
  IC50: 1.33 µM
[4]
  IC50: 1.22 µM
Pseudomonas aeruginosa
  Activity: inactive

## CC(C)c1ncc(Cn2cnc3ccc(Cl)cc3c2=O)s1
[1]
  Activity: > 50%
[2]
  Activity: 65%

## CCC(C)Cc1nc(Cn2cnc3ccc(Cl)cc3c2=O)cs1 (configuration not stated)
[3]
  IC50: 0.639 µM
[4]
  IC50: 1.57 µM
Pseudomonas aeruginosa
  Activity: inactive

## CC(C)CCc1nc(Cn2cnc3ccc(Cl)cc3c2=O)cs1
[3]
  IC50: 0.683 µM
[4]
  IC50: 1.36 µM
Pseudomonas aeruginosa
  Activity: inactive

## O=c1c2cc(Cl)ccc2ncn1Cc1csc(C(F)(F)F)n1
[1]
  Activity: > 50%
[2]
  Activity: 52%

## CCCCc1nc(Cn2cnc3ccc(Cl)cc3c2=O)cs1
[3]
  IC50: 1.72 µM
[4]
  IC50: 1.56 µM
Pseudomonas aeruginosa
  Activity: inactive

## CN(CCO)c1ncc(Cn2cnc3ccc(Cl)cc3c2=O)s1
[1]
  Activity: > 50%
[2]
  Activity: 101%

## O=c1c2cc(Cl)ccc2ncn1Cc1cnc(Cl)s1
[1]
  Activity: > 50%
[2]
  Activity: 95%

## CC(C)c1nc(Cn2cnc3ccc(Cl)cc3c2=O)cs1
[3]
  IC50: 1.58 µM
[4]
  IC50: 1.05 µM
Pseudomonas aeruginosa
  Activity: inactive

## NC(N)=Nc1nc(Cn2cnc3ccc(Cl)cc3c2=O)cs1
[1]
  Activity: > 50%
[2]
  Activity: 108%

## CCCCNc1nc(Cn2cnc3ccc(Cl)cc3c2=O)cs1
[1]
  Activity: > 50%
[4]
  IC50: 3.54 µM
Pseudomonas aeruginosa
  Activity: inactive

## CCc1nc(Cn2cnc3ccc(Cl)cc3c2=O)cs1
[1]
  Activity: > 50%
[2]
  Activity: 79%

## O=c1c2cc(Cl)ccc2ncn1Cc1csc(-c2ccc([N+](=O)[O-])cc2)n1
[1]
  Activity: > 50%
[2]
  Activity: 89%

## O=c1c2cc(Cl)ccc2ncn1Cc1csc(-c2ccccc2)n1
[3]
  IC50: 0.123 µM
[4]
  IC50: 0.244 µM
Pseudomonas aeruginosa
  Activity: inactive

## O=c1c2cc(Cl)ccc2ncn1Cc1csc(/C=C/c2ccco2)n1
[3]
  IC50: 2.92 µM
[4]
  IC50: 2.05 µM
Pseudomonas aeruginosa
  Activity: inactive

## CCCCNc1ncc(Cn2cnc3ccc(Cl)cc3c2=O)s1
[1]
  Activity: > 50%
[2]
  Activity: 67%

## COCCNc1nc(Cn2cnc3ccc(Cl)cc3c2=O)cs1
[1]
  Activity: > 50%
[2]
  Activity: 85%

## O=c1c2cc(Cl)ccc2ncn1Cc1csc(-c2ccco2)n1
[3]
  IC50: 1.31 µM
[4]
  IC50: 1.33 µM
Pseudomonas aeruginosa
  Activity: inactive

## Cc1nc(Cn2cnc3ccc(Cl)cc3c2=O)cs1
[1]
  Activity: > 50%
[2]
  Activity: 83%
